Laboratory results from PMC3644855 (Nuclear medicine and biology, 2009).
Several values for one entry are separate records, joined by “and”; a condition that tells them apart may be missing. Identical values can stand only once. Like-named read-outs stand apart in the source and are kept apart here.

Columns and labels:
[1] = assay type: in vivo; conditions: rat i.v., Radioactivity
Summary of the method: (§1)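 Awake male Sprague-Dawley rats (220–260 g, 3 per group) got i.v. 0.5–1 mCi 18F-labelled test compound in 100 μL, containing 1, 11 or 18 nmol unlabelled compound. Killed 5 or 30 min later. Caudate, thalamus, hippocampus, brain stem, cerebellum, cortex and plasma (0.05–0.4 g) weighed and radioactivity-counted. Uptake given as DUR = %ID/g × body weight/100.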

5-HT1A receptor = molecular target: T1, 5-HT1A receptor (Rattus norvegicus, UniProt P19327); experiment: Brain tissue specific binding ratio [; assay type: in vivo; conditions: rat i.v., Radioactivity
T1 sequence (P19327 1-422): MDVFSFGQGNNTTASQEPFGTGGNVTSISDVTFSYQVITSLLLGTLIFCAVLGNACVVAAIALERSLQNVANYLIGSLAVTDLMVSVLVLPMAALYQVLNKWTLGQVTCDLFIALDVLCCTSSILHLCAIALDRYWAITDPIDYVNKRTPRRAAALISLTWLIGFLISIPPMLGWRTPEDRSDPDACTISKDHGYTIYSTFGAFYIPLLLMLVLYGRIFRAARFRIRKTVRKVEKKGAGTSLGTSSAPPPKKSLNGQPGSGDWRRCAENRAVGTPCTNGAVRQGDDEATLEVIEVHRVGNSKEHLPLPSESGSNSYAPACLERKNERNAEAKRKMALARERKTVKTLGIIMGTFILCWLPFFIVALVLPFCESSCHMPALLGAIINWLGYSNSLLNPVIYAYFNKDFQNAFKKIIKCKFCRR
Summary of the method: as §1

COc1ccccc1N1CCN(CCN(C(=O)c2ccc(F)cc2)c2ncccn2)CC1 [[^18F]FPWAY, 4-Fluoro-N-{2-[4-(2-methoxyphenyl)-1-piperazinyl]ethyl}-N-(2-pyrimidinyl)benzamide]
DUR Hippocampus ([1]; 1 nmol, 5 min): 4.50 %ID/g * body weight/100 and 4.50±0.41 %ID/g * body weight/100 | DUR brain stem ([1]; 1 nmol, 5 min): 2.53±0.48 %ID/g * body weight/100 | DUR caudate ([1]; 1 nmol, 5 min): 2.14±0.27 %ID/g * body weight/100 | DUR cerebellum ([1]; 1 nmol, 5 min): 1.55±0.24 %ID/g * body weight/100 | DUR cortex ([1]; 1 nmol, 5 min): 3.75±0.74 %ID/g * body weight/100 | DUR thalamus ([1]; 1 nmol, 5 min): 2.54±0.43 %ID/g * body weight/100 | DUR Hippocampus ([1]; 1 nmol, 30 min): 2.34±0.22 %ID/g * body weight/100 | DUR brain stem ([1]; 1 nmol, 30 min): 0.78±0.08 %ID/g * body weight/100 | DUR caudate ([1]; 1 nmol, 30 min): 0.56±0.01 %ID/g * body weight/100 | DUR cerebellum ([1]; 1 nmol, 30 min): 0.36±0.05 %ID/g * body weight/100 | DUR cortex ([1]; 1 nmol, 30 min): 1.12±0.18 %ID/g * body weight/100 | DUR thalamus ([1]; 1 nmol, 30 min): 0.84±0.06 %ID/g * body weight/100 | DUR Hippocampus ([1]; 11 nmol, 30 min): 0.83±0.03 %ID/g * body weight/100 | DUR brain stem ([1]; 11 nmol, 30 min): 0.37±0.05 %ID/g * body weight/100 | DUR caudate ([1]; 11 nmol, 30 min): 0.30±0.02 %ID/g * body weight/100 | DUR cerebellum ([1]; 11 nmol, 30 min): 0.22±0.02 %ID/g * body weight/100 | DUR cortex ([1]; 11 nmol, 30 min): 0.50±0.04 %ID/g * body weight/100 | DUR thalamus ([1]; 11 nmol, 30 min): 0.38±0.02 %ID/g * body weight/100 | DUR Hippocampus ([1]; 18 nmol, 30 min): 0.53±0.02 %ID/g * body weight/100 | DUR brain stem ([1]; 18 nmol, 30 min): 0.27±0.03 %ID/g * body weight/100 | DUR caudate ([1]; 18 nmol, 30 min): 0.24±0.04 %ID/g * body weight/100 | DUR cerebellum ([1]; 18 nmol, 30 min): 0.15±0.01 %ID/g * body weight/100 | DUR cortex ([1]; 18 nmol, 30 min): 0.41±0.13 %ID/g * body weight/100 | DUR thalamus ([1]; 18 nmol, 30 min): 0.28±0.02 %ID/g * body weight/100 | Specific binding ratio [(DURtissue/DURCb)−1] Hippocampus (5-HT1A receptor; 1 nmol, 5 min): 1.95±0.45 | Specific binding ratio [(DURtissue/DURCb)−1] brain stem (5-HT1A receptor; 1 nmol, 5 min): 0.63±0.08 | Specific binding ratio [(DURtissue/DURCb)−1] caudate (5-HT1A receptor; 1 nmol, 5 min): 0.38±0.06 | Specific binding ratio [(DURtissue/DURCb)−1] cortex (5-HT1A receptor; 1 nmol, 5 min): 1.41±0.13 | Specific binding ratio [(DURtissue/DURCb)−1] thalamus (5-HT1A receptor; 1 nmol, 5 min): 0.64±0.04 | Specific binding ratio [(DURtissue/DURCb)−1] Hippocampus (5-HT1A receptor; 1 nmol, 30 min): 5.38±0.23 | Specific binding ratio [(DURtissue/DURCb)−1] brain stem (5-HT1A receptor; 1 nmol, 30 min): 1.12±0.06 | Specific binding ratio [(DURtissue/DURCb)−1] caudate (5-HT1A receptor; 1 nmol, 30 min): 0.53±0.17 | Specific binding ratio [(DURtissue/DURCb)−1] cortex (5-HT1A receptor; 1 nmol, 30 min): 2.04±0.18 | Specific binding ratio [(DURtissue/DURCb)−1] thalamus (5-HT1A receptor; 1 nmol, 30 min): 1.29±0.13 | Specific binding ratio [(DURtissue/DURCb)−1] Hippocampus (5-HT1A receptor; 11 nmol, 30 min): 2.72±0.37 | Specific binding ratio [(DURtissue/DURCb)−1] brain stem (5-HT1A receptor; 11 nmol, 30 min): 0.68±0.14 | Specific binding ratio [(DURtissue/DURCb)−1] caudate (5-HT1A receptor; 11 nmol, 30 min): 0.33±0.06 | Specific binding ratio [(DURtissue/DURCb)−1] cortex (5-HT1A receptor; 11 nmol, 30 min): 1.26±0.11 | Specific binding ratio [(DURtissue/DURCb)−1] thalamus (5-HT1A receptor; 11 nmol, 30 min): 0.70±0.12 | Specific binding ratio [(DURtissue/DURCb)−1] Hippocampus (5-HT1A receptor; 18 nmol, 30 min): 2.57±0.21 | Specific binding ratio [(DURtissue/DURCb)−1] brain stem (5-HT1A receptor; 18 nmol, 30 min): 0.85±0.26 | Specific binding ratio [(DURtissue/DURCb)−1] caudate (5-HT1A receptor; 18 nmol, 30 min): 0.63±0.34 | Specific binding ratio [(DURtissue/DURCb)−1] cortex (5-HT1A receptor; 18 nmol, 30 min): 1.81±0.83 | Specific binding ratio [(DURtissue/DURCb)−1] thalamus (5-HT1A receptor; 18 nmol, 30 min): 0.90±0.13
